Assay results from ChEMBL document CHEMBL2331444, “Design, development and evaluation of novel dual PPARδ/PPARγ agonists” (Bioorg Med Chem Lett, 2013).
The source made the active and inactive calls. The rule behind the calls is not given here.

Columns and labels:
Assay type in all cases: cell-based
[1] = target: T1, Peroxisome proliferator-activated receptor gamma (Mus musculus) (UniProt P37238); test: Agonist activity at PPARgamma in mouse 3T3L1 cells assessed as downregulation of FABP mRNA level at 10 uM after 6 days […] relative to control; settings: 3T3-L1
T1 sequence (whole entry): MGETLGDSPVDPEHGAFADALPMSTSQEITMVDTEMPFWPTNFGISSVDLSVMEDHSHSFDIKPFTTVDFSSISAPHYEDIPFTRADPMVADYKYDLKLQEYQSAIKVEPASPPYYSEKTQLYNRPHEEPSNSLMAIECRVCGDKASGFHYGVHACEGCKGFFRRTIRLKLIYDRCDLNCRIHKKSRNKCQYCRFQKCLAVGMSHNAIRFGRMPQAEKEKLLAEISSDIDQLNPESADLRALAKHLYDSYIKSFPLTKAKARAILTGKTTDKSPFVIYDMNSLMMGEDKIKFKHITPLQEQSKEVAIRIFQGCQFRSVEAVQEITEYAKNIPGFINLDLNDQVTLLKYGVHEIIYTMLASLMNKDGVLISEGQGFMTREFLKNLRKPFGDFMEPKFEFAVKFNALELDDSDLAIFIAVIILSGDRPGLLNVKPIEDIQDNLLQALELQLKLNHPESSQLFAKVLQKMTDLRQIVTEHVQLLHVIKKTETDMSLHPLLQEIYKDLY

[2] = target: T1, Peroxisome proliferator-activated receptor gamma (Mus musculus); test: Agonist activity at PPARgamma in mouse 3T3L1 cells assessed as downregulation of FATP mRNA level at 10 uM after 6 days […] relative to control; settings: 3T3-L1
[3] = target: T1, Peroxisome proliferator-activated receptor gamma (Mus musculus); test: Agonist activity at PPARgamma in mouse 3T3L1 cells assessed as upregulation of HSL mRNA level at 10 uM after 6 days […] relative to control; settings: 3T3-L1
[4] = target: T2, Peroxisome proliferator-activated receptor delta (Mus musculus) (UniProt P35396); test: Agonist activity at PPARdelta in mouse 3T3L1 cells assessed as upregulation of PDK4 mRNA level at 10 uM after 6 days […] relative to control; settings: 3T3-L1
T2 sequence (whole entry): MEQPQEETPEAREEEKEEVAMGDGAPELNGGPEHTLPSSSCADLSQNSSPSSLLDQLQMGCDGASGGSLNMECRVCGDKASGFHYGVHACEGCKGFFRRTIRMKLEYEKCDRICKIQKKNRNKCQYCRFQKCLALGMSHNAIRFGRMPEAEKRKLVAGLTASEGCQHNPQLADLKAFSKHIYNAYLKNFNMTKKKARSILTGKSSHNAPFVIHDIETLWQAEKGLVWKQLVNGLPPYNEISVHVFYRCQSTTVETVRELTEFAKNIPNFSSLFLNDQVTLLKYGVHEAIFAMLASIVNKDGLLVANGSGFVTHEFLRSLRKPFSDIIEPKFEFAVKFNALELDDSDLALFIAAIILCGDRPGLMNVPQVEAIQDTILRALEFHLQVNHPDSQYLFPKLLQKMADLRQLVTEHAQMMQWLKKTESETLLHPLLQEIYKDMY

[5] = target: T1, Peroxisome proliferator-activated receptor gamma (Mus musculus); test: Agonist activity at PPARgamma in mouse 3T3L1 cells assessed as upregulation of ATGL mRNA level at 10 uM after 6 days […] relative to control; settings: 3T3-L1
[6] = target: T1, Peroxisome proliferator-activated receptor gamma (Mus musculus); test: Agonist activity at PPARgamma in mouse 3T3L1 cells assessed as downregulation of CD36 mRNA level at 10 uM after 6 days […] relative to control; settings: 3T3-L1
[7] = target: T1, Peroxisome proliferator-activated receptor gamma (Mus musculus); test: Agonist activity at PPARgamma in mouse 3T3L1 cells assessed as upregulation of ADPN mRNA level at 10 uM after 6 days […] relative to control; settings: 3T3-L1
[8] = target: T3, Peroxisome proliferator-activated receptor gamma (Homo sapiens) (UniProt P37231); test: Transactivation of PPARgamma (unknown origin) expressed in HEK293 cells co-transfected with AP2-PPRE by luciferase reporter gene assay
T3 sequence (whole entry): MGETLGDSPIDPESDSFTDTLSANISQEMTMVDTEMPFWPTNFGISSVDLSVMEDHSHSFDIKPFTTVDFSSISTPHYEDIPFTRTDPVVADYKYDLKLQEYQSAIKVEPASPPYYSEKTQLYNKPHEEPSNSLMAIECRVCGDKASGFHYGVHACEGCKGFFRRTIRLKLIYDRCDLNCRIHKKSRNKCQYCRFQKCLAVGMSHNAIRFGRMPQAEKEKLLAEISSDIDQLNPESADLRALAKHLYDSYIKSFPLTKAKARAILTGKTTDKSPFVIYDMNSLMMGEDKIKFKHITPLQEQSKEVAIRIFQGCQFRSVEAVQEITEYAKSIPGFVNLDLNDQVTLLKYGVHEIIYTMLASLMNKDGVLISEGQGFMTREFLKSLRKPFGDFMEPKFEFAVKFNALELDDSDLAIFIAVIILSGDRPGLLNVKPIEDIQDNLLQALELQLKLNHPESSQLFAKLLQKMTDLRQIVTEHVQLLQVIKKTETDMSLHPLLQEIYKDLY
Procedure, shortened: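 PPRE reporter plasmid (AP2 promoter element) transiently co-transfected into HEK-293 cells with RXR, PPARγ and β-galactosidase vectors using Lipofectamine 2000. Cells were treated across a dose–response series, plotted on a log(μM) axis from about −2 to 2. Luciferase was read as relative light units on a luminometer and normalised to β-galactosidase activity measured with ONPG.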

[9] = target: T1, Peroxisome proliferator-activated receptor gamma (Mus musculus); test: Agonist activity at PPARgamma in mouse 3T3L1 cells assessed as downregulation of DGAT mRNA level at 10 uM after 6 days […] relative to control; settings: 3T3-L1
[10] = target: T1, Peroxisome proliferator-activated receptor gamma (Mus musculus); test: Agonist activity at PPARgamma in mouse 3T3L1 cells assessed as upregulation of MCAD mRNA level at 10 uM after 6 days […] relative to control; settings: 3T3-L1

Activity [1]: Active
Activity [2]: Active
Activity [3]: Active
Activity [4]: Active
Activity [5]: Active
Activity [6]: Active
Activity [7]: Active
Activity [8]: Active
Activity [9]: Active
Activity [10]: Active
SMILES: Cc1ccc(CNCCCN(Cc2ccc(C(=O)O)cc2)Cc2cc(C(F)(F)F)cc(C(F)(F)F)c2)cc1
